# Source: ChEMBL document CHEMBL2375283, “Design and synthesis of 1-aryl-5-anilinoindazoles as c-Jun N-terminal kinase inhibitors” (Bioorg Med Chem Lett, 2013)
# Columns and labels:
# [1] = molecular target: Mitogen-activated protein kinase 10 (Rattus norvegicus, UniProt P49187); assay: Inhibition of JNK3-mediated c-Jun phosphorylation in rat INS-1 cells after 3 hrs by ELISA; format: cell-based, INS1
# [2] = Drug uptake in C57BL6 mouse brain at 10 mg/kg, ip after 2 hrs; format: ADME, organism-based; design: dose 10 mg/kg, route intraperitoneal; conditions: read-out: Drug uptake
# Procedure, shortened: (§1)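 C57Bl6 mice (n = 3) were given 10 mg/kg intraperitoneally. Blood and brain were collected 2 h later, and plasma was frozen at −80 °C. Plasma (1:5 v/v) and brain (1:5 w/v) were mixed with acetonitrile, and brain was probe-sonicated. Drug levels were measured by LC–MS/MS against standards prepared in plasma or in blank brain matrix.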
# [3] = Plasma concentration in C57BL6 mouse at 10 mg/kg, ip after 2 hrs; format: ADME, organism-based; design: dose 10 mg/kg, route intraperitoneal; procedure, shortened: as §1
# [4] = molecular target: Mitogen-activated protein kinase 8 (Homo sapiens, UniProt P45983); assay: Inhibition of JNK1 (unknown origin)-mediated ATF2 Thr71 phosphorylation by HTRF assay
# Procedure, shortened: (§2)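 The kinase reaction used biotinylated ATF2 substrate with ATP. The phospho-Thr71-ATF2 product was detected by HTRF with a Europium-cryptate labeled anti-phospho-Thr71-ATF2 antibody. IC50 values are averages of two or more experiments.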
# [5] = molecular target: Mitogen-activated protein kinase 10 (Homo sapiens, UniProt P53779); assay: Inhibition of JNK3 (unknown origin)-mediated ATF2 Thr71 phosphorylation by HTRF assay; procedure, shortened: as §2
# Homo sapiens = species on record: Homo sapiens; assay: Selectivity ratio of IC50 for JNK1 (unknown origin) to IC50 for JNK3 (unknown origin)
# [6] = Oral bioavailability in Sprague-Dawley rat at 2 mg/kg; format: ADME, organism-based; conditions: in vivo
# Procedure, shortened: (§3)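 Rats received compound intravenously at 1 mg/kg or by oral gavage at 2 mg/kg. Blood was sampled at 5, 15 and 30 min and at 1, 2, 4, 6 and 8 h into EDTA tubes, and plasma was obtained by centrifugation. Plasma proteins were precipitated with acetonitrile, and drug levels were quantified by LC–MS/MS.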
# [7] = AUC in Sprague-Dawley rat at 1 mg/kg, iv and 2 mg/kg, po; format: ADME, organism-based; conditions: plasma; procedure, shortened: as §3
# [8] = Half life in Sprague-Dawley rat at 1 mg/kg, iv and 2 mg/kg, po; format: ADME, organism-based; conditions: in vivo; procedure, shortened: as §3
# [9] = Plasma clearance in Sprague-Dawley rat at 1 mg/kg, iv and 2 mg/kg, po; format: ADME, organism-based; procedure, shortened: as §3
# [10] = Half life in rat liver microsomes; format: ADME, Microsome
# [11] = Half life in human liver microsomes; format: ADME, Microsome
# Mitogen-activated protein kinase 8, sequence (P45983 whole entry): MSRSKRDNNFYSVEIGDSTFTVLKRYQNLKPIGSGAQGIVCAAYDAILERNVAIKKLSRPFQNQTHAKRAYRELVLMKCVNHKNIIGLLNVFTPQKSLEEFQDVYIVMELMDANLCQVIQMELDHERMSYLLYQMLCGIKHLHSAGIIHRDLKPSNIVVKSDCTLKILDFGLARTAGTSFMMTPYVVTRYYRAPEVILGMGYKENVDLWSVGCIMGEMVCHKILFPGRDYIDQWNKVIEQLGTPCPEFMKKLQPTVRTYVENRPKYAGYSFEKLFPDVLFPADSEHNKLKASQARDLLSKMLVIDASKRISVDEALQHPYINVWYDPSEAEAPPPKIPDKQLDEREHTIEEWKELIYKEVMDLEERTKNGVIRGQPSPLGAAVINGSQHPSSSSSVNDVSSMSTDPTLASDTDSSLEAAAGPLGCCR
# Mitogen-activated protein kinase 10 (Homo sapiens, UniProt P53779), sequence (P53779 whole entry): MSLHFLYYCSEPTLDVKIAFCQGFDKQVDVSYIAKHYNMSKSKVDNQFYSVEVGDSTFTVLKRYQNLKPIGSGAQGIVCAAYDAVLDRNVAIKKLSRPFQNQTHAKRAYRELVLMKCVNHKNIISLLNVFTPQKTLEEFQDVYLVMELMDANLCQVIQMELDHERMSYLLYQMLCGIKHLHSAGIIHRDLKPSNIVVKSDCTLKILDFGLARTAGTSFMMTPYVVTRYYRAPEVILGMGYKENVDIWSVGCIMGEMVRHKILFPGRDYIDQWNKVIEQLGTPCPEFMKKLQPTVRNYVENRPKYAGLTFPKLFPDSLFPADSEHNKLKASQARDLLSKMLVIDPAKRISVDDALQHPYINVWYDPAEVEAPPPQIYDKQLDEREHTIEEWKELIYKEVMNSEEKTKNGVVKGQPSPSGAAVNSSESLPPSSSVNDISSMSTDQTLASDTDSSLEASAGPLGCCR
# Mitogen-activated protein kinase 10 (Rattus norvegicus, UniProt P49187), sequence (P49187 whole entry): as the sequence (P53779 whole entry) above, with Q27H, Y32S, I33V, A34V counted along it
IC50 [1] [nM],concentration at 2 h [2] [nM],concentration at 2 h [3] [nM],IC50 [4] [nM],IC50 [5] [nM],Ratio IC50 (Homo sapiens),bioavailability [6] [%],AUC [7] [µM·h],half-life [8] [min],clearance [9] [mL/min/kg],half-life [10] [min],half-life [11] [min],Compound
≥ 20000,690,240,920,33,,,,,,,,O=C(NCCCN1CCOCC1)c1ccc(-n2ncc3cc(Nc4ccccc4Cl)ccc32)cc1
,,,430,46,5,,,,,,,CCOc1ccc(NC(=O)c2cccc(-n3ncc4cc(Nc5ccccc5F)ccc43)c2)cc1OC
,,,,250,5,,,,,,,Cc1cccc(NC(=O)c2cccc(-n3ncc4cc(Nc5ccccc5C)ccc43)c2)c1
,,,730,63,5,,,,,,,NC(=O)c1cccc(-n2ncc3cc(Nc4ccccc4F)ccc32)c1
,810,2120,1200,50,5,20,0.38,120,34,,,CN1CCN(CCNC(=O)c2cccc(-n3ncc4cc(Nc5c(Cl)cccc5Cl)ccc43)c2)CC1
,,,7100,1400,5,,,,,,,O=C(NCCN1CCOCC1)c1cccc(-n2ncc3cc(Nc4ccccn4)ccc32)c1
,570,280,410,15,5,6,0.01,30,123,5.6,8.6,O=C(NCCCN1CCOCC1)c1cccc(-n2ncc3cc(Nc4ccccc4Cl)ccc32)c1
,,,200,24,10,,,,,5.8,12.8,COc1cc(NC(=O)c2cccc(-n3ncc4cc(Nc5ccccc5)ccc43)c2)cc(OC)c1OC
,,,170,38,5,,,,,,,Cc1cc(NC(=O)c2cccc(-n3ncc4cc(Nc5ccccc5F)ccc43)c2)ccc1N1CCOCC1
,3900,1200,970,40,5,27,0.72,198,25,,,Cc1cccc(Nc2ccc3c(cnn3-c3cccc(C(=O)NCCN4CCN(C5CCC5)CC4)c3)c2)c1Cl
,,,93,12,5,,,,,,,COc1cc(NC(=O)c2cccc(-n3ncc4cc(Nc5ccccc5Cl)ccc43)c2)cc(OC)c1OC
,,,,> 20000,,,,,,,,COc1cc(NC(=O)c2cccc(-n3cc(Nc4nc5ccccc5[nH]4)cn3)c2)cc(OC)c1OC
,,,,59,5,,,,,,,COc1cc(NC(=O)c2cccc(-n3ncc4cc(Nc5ccccc5C)ccc43)c2)cc(OC)c1OC
,,,,43,5,,,,,,,COc1ccccc1Nc1ccc2c(cnn2-c2cccc(C(=O)NCCCN3CCOCC3)c2)c1
,30,350,470,120,5,7,0.5,18,79,6,8.9,Cc1cccc(NC(=O)c2cccc(-n3ncc4cc(Nc5ccccc5F)ccc43)c2)c1
,50,790,73,9,5,5,0.05,90,57,,,COc1cc(NC(=O)c2cccc(-n3ncc4cc(Nc5ccccc5F)ccc43)c2)cc(OC)c1OC
,,,,640,10,,,,,,,O=C(NCCN1CCOCC1)c1cc(-n2ncc3cc(Nc4c(Cl)cccc4Cl)ccc32)ccn1
,,,≥ 20000,1100,> 25,,,,,,,Cc1cccc(CC(=O)Nc2cnn(-c3cccc(C(=O)NC4CCOC(C)(C)C4)c3)c2)c1 (stereo not given)
,,,7010,640,10,,,,,,,O=C(NCCN1CCOCC1)c1cccc(-n2ncc3cc(Nc4ccccc4Cl)ccc32)n1
,,,,110,10,,,,,,,CN1CCN(CCNC(=O)c2cncc(-n3ncc4cc(Nc5c(Cl)cccc5Cl)ccc43)c2)CC1
,,,1380,77,5,,,,,,,O=C(NCCN1CCOCC1)c1cccc(-n2ncc3cc(Nc4c(Cl)cccc4Cl)ccc32)c1
,,,1300,80,10,,,,,,,O=C(NCCN1CCOCC1)c1cccc(-n2ncc3cc(Nc4ccccc4Cl)ncc32)c1
5300,1400,530,2300,120,10,5,0.01,30,54,,,O=C(NCCN1CCOCC1)c1ccnc(-n2ncc3cc(Nc4ccccc4Cl)ccc32)c1
≥ 20000,,,800,35,5,,,,,,,O=C(NCCO)c1cccc(-n2ncc3cc(Nc4ccccc4Cl)ccc32)c1
,,,160,32,5,,,,,,,Cc1cc(NC(=O)c2cccc(-n3ncc4cc(Nc5ccccc5Cl)ccc43)c2)ccc1N1CCOCC1
4100,550,560,750,54,5,,,,,,,O=C(NCCN1CCOCC1)c1cccc(-n2ncc3cc(Nc4ccccc4Cl)ccc32)c1
,,,,22,5,,,,,,,O=C(NCCCN1CCOCC1)c1cccc(-n2ncc3cc(Nc4ccccc4F)ccc32)c1
,,,1200,170,10,,,,,,,O=C(NCCN1CCOCC1)c1cccc(-n2ncc3cc(Nc4ccccc4)cnc32)c1
